According to ChEMBL document CHEMBL3817732, “Rational Design of Calpain Inhibitors Based on Calpastatin Peptidomimetics” (J Med Chem, 2016):
Active and inactive are the calls of the source. The calls are words filed in the database; no cut-off is given here.

Tests used:
[1] = target: Procathepsin L (Homo sapiens) (UniProt P07711); assay: Inhibition of human liver cathepsin L assessed as cleavage of Z-FR-AMC at 100 uM by fluorescence spectrometer
Papain (Carica papaya) = target: T1, Papain (Carica papaya) (UniProt P00784); assay: Inhibition of papaya papain assessed as cleavage of (EDANS)-EPLFAERK-(DABCYL) at 100 uM by fluorescence spectrometer
T1 sequence (whole entry): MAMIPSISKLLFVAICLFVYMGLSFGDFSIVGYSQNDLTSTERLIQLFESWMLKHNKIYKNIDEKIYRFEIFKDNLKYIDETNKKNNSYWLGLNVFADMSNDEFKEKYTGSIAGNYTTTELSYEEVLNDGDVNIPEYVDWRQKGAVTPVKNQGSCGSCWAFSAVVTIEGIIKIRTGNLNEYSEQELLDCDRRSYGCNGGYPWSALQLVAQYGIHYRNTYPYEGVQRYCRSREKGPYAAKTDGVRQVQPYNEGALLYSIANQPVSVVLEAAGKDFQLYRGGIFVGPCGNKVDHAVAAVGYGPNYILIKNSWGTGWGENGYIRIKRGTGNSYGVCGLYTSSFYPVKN

Rattus norvegicus [2] = organism: Rattus norvegicus; assay: Activation of rat recombinant calpain-1 protease core expressed in Escherichia coli BL21(DE3) assessed as cleavage of (EDANS)-EPLFAERK-(DABCYL) at 100 uM in presence of CaCl2 by fluorescence spectrometer
[3] = Mixed-type inhibition of rat recombinant C-terminal His-tagged calpain-2 expressed in Escherichia coli BL21(DE3) using (EDANS)-EPLFAERK-(DABCYL) as substrate assessed as enzyme/substrate/inhibitor complex in presence of CaCl2 by Michaelis-Menten plot analysis
Rattus norvegicus [4] = organism: Rattus norvegicus; assay: Inhibition of rat recombinant C-terminal His-tagged calpain-2 expressed in Escherichia coli BL21(DE3) assessed as cleavage of (EDANS)-EPLFAERK-(DABCYL) at 100 uM in presence of CaCl2 by fluorescence spectrometer relative to control
Rattus norvegicus [5] = organism: Rattus norvegicus; assay: Inhibition of rat calpain-1 assessed as cleavage of (EDANS)-EPLFAERK-(DABCYL) at 100 uM in presence of CaCl2 by fluorescence spectrometer relative to control
[6] = Mixed-type inhibition of rat recombinant C-terminal His-tagged calpain-2 expressed in Escherichia coli BL21(DE3) using (EDANS)-EPLFAERK-(DABCYL) as substrate assessed as enzyme/inhibitor complex in presence of CaCl2 by Michaelis-Menten plot analysis
Rattus norvegicus [7] = organism: Rattus norvegicus; assay: Inhibition of rat recombinant calpain-1 protease core expressed in Escherichia coli BL21(DE3) assessed as cleavage of (EDANS)-EPLFAERK-(DABCYL) at 100 uM in presence of CaCl2 by fluorescence spectrometer
[8] = Non-competitive inhibition of rat recombinant C-terminal His-tagged calpain-2 expressed in Escherichia coli BL21(DE3) using (EDANS)-EPLFAERK-(DABCYL) as substrate assessed as enzyme/inhibitor complex in presence of CaCl2 by Michaelis-Menten plot analysis
[9] = Non-competitive inhibition of rat recombinant C-terminal His-tagged calpain-2 expressed in Escherichia coli BL21(DE3) using (EDANS)-EPLFAERK-(DABCYL) as substrate assessed as enzyme/substrate/inhibitor complex in presence of CaCl2 by Michaelis-Menten plot analysis
Rattus norvegicus [10] = organism: Rattus norvegicus; assay: Binding affinity to rat recombinant C-terminal His-tagged calpain-2 C105S mutant expressed in Escherichia coli BL21(DE3) at 25 to 50 uM in presence of CaCl2 and trypsin by MALDI-TOFpeptide fingerprinting method
Procedure, shortened: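 The mixture is exposed to long-wave UV for 2.5 h, with a DMSO control. Photoadducts are tryptically digested and identified by MALDI-TOF mass fingerprinting.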

[11] = Competitive inhibition of rat recombinant C-terminal His-tagged calpain-2 expressed in Escherichia coli BL21(DE3) using (EDANS)-EPLFAERK-(DABCYL) as substrate assessed as enzyme/inhibitor complex in presence of CaCl2 by Michaelis-Menten plot analysis
[12] = Competitive inhibition of porcine erythrocyte calpain-2 using Suc-Leu-Tyr-AMC as substrate; parameters: species or system Sus scrofa
[13] = Inhibition of calpain-1 (unknown origin) using H-Glu(Edans)-Pro-Leu-Phe-Ala-Glu-Arg-Lys(Dabcyl)-OH as substrate measured every 13 secs for 1 hr by fluorescence assay

Chain of Procathepsin L (Homo sapiens) (P07711 114-333 limits assumed): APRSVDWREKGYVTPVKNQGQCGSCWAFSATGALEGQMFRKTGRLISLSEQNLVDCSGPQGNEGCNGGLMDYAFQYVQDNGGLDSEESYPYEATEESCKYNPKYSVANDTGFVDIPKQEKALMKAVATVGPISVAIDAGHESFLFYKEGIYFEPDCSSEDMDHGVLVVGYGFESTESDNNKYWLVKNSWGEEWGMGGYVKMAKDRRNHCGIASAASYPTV

| inhibition [1] | inhibition (Papain (Carica papaya)) | inhibition (Rattus norvegicus [4]) | inhibition (Rattus norvegicus [5]) | Molecule | further results |
| --- | --- | --- | --- | --- | --- |
| > 85% | inactive | 78% | 38% | C[C@@H]1NC(=O)[C@H](CCCN)NC(=O)CNC(=O)[C@H](CO)NC(=O)CNC(=O)[C@@H]2CCCN2[C@@H]1C(=O)NC(C)(C)C | Activity (Rattus norvegicus [2]): Active; Ki [3]: 45.6 µM; Ki [6]: 20.3 µM |
| – | – | 66% | 54% | C[C@H](NC(=O)C/N=C1\N[C@@H](C)[C@@H](C(=O)NC(C)(C)C)N2CCC[C@H]12)C(=O)N[C@H](CCCN)C(=O)O | – |
| – | – | 67% | 14% | CC[C@H](C)[C@H](NC(=O)C/N=C1\N[C@@H](C)[C@@H](C(=O)NC(C)(C)C)N2CCC[C@H]12)C(=O)N[C@H](CCCN)C(=O)O | – |
| > 85% | inactive | > 85% | Active | CC(C)C[C@H](/N=C1\N[C@@H](C)[C@@H](C(=O)NC(C)(C)C)N2CCC[C@H]12)C(=O)N[C@@H](CCCCN)C(=O)NCC(=O)O | Activity (Rattus norvegicus [2]): Active; Ki [11]: 12.2 µM |
| > 85% | inactive | 84% | 45% | CC(C)C[C@@H]1NC(=O)[C@H](C)NC(=O)CNC(=O)[C@@H]2CCCN2[C@H](C(=O)NC(C)(C)C)[C@H](C)NC(=O)[C@H](CCCCN)NC1=O | inhibition (Rattus norvegicus [7]): Active; Ki [11]: 16.6 µM |

Second part, the molecule before the results:

| Molecule | inhibition [1] | inhibition (Papain (Carica papaya)) | inhibition (Rattus norvegicus [4]) | inhibition (Rattus norvegicus [5]) | further results |
| --- | --- | --- | --- | --- | --- |
| CC(C)C[C@@H](NC(=O)C/N=C1\N[C@@H](C)[C@@H](C(=O)NC(C)(C)C)N2CCC[C@H]12)C(=O)N[C@H](CCCN)C(=O)O | > 32% | inactive | 16% | Active | inhibition (Rattus norvegicus [7]): Active; Ki [8]: 154 µM; Ki [9]: 119 µM |
| CC(C)C[C@@H]1NC(=O)[C@H](C)NC(=O)CNC(=O)[C@@H]2CCCN2[C@H](C(=O)NC(C)(C)C)[C@H](CSC2CC(=O)N(c3cccc(C(=O)c4ccccc4)c3)C2=O)NC(=O)[C@H](CCCCN)NC1=O (stereo partly specified) | – | – | Active | – | inhibition (Rattus norvegicus [10]): Active |
| C[C@@H]1N/C(=N\CC(=O)N[C@@H](Cc2ccccc2)C(=O)N[C@H](CCCN)C(=O)O)[C@H]2CCCN2[C@@H]1C(=O)NC(C)(C)C | – | – | 39% | 28% | – |
| H-DPMSSTYIEELGKREVTIPPKYRELLA-OH | – | – | – | – | Ki [12]: 8.7 nM; Ki [11]: 0.0168 µM |
| CC(C)[C@H](NC(=O)C/N=C1\N[C@@H](C)[C@@H](C(=O)NC(C)(C)C)N2CCC[C@H]12)C(=O)N[C@H](CCCN)C(=O)O | 17% | – | 79% | – | – |
| CC[C@H](C)[C@H](NC(C)=O)C(=O)N1CCC[C@H]1C(=O)N1CCC[C@H]1C(=O)N[C@@H](CCCCN)C(=O)N[C@@H](Cc1ccc(O)cc1)C(=O)N[C@H]1CSSC[C@@H](C(N)=O)NC(=O)[C@H](CC(C)C)NC(=O)[C@H](CC(C)C)NC(=O)[C@H](CCC(=O)O)NC1=O | – | – | – | – | Ki [13]: 10.2 µM |
| CC(C)C[C@H](NC(=O)C/N=C1\N[C@@H](CSC2CC(=O)N(c3cccc(C(=O)c4ccccc4)c3)C2=O)[C@@H](C(=O)NC(C)(C)C)N2CCC[C@H]12)C(=O)N[C@H](CCCN)C(=O)O (stereo partly specified) | – | – | Active | – | inhibition (Rattus norvegicus [10]): Active |
